Test results taken from ChEMBL document CHEMBL4118273, “Design, Synthesis, and Biological Evaluation of Pyrimido[4,5- d]pyrimidine-2,4(1 H,3 H)-diones as Potent and Selective Epidermal Growth Factor Receptor (EGFR) Inhibitors against L858R/T790M Resistance Mutation” (J Med Chem, 2018).

Key:
[1] = Half life in mouse liver microsomes at 0.1 uM after 60 mins in presence of NADPH by LC-MS/MS analysis; assay type: ADME, microsome
In short: (§1)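 Human or mouse liver microsomes (0.33 mg/mL protein) in 0.1 M Tris/HCl pH 7.4 with 5 mM MgCl2, 1 mM NADPH, 0.01% DMSO and 0.005% BSA; test compound at 0.1 µM final, 37 °C for 60 min. Aliquots at 0, 7, 17, 30 and 60 min quenched by methanol precipitation, centrifuged and analysed by LC-MS/MS.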

Mus musculus [2] = assay: Toxicity in Balb/c mouse xenografted with human NCI-H1975 cells assessed as mortality at 50 mg/kg/day, po once daily for 14 days measured every 2 to 3 days during compound dosing; assay type: organism-based; details: in vivo
[3] = AUC (0 to infinity) in ICR mouse at 1 mg/kg, iv by LC-MS/MS analysis; assay type: ADME, organism-based; design: dose 1 mg/kg, route intravenous, time infinity; details: in vivo
[4] = biological target: T1, Epidermal growth factor receptor (Homo sapiens, UniProt P00533); assay: Inhibition of recombinant human GST-tagged EGFR (668 to 1210 residues) expressed in baculovirus expression system using Poly(Glu,Tyr)4:1 as substrate after 1 hr by ELISA
T1 sequence (P00533 whole entry, the tested form may be a part): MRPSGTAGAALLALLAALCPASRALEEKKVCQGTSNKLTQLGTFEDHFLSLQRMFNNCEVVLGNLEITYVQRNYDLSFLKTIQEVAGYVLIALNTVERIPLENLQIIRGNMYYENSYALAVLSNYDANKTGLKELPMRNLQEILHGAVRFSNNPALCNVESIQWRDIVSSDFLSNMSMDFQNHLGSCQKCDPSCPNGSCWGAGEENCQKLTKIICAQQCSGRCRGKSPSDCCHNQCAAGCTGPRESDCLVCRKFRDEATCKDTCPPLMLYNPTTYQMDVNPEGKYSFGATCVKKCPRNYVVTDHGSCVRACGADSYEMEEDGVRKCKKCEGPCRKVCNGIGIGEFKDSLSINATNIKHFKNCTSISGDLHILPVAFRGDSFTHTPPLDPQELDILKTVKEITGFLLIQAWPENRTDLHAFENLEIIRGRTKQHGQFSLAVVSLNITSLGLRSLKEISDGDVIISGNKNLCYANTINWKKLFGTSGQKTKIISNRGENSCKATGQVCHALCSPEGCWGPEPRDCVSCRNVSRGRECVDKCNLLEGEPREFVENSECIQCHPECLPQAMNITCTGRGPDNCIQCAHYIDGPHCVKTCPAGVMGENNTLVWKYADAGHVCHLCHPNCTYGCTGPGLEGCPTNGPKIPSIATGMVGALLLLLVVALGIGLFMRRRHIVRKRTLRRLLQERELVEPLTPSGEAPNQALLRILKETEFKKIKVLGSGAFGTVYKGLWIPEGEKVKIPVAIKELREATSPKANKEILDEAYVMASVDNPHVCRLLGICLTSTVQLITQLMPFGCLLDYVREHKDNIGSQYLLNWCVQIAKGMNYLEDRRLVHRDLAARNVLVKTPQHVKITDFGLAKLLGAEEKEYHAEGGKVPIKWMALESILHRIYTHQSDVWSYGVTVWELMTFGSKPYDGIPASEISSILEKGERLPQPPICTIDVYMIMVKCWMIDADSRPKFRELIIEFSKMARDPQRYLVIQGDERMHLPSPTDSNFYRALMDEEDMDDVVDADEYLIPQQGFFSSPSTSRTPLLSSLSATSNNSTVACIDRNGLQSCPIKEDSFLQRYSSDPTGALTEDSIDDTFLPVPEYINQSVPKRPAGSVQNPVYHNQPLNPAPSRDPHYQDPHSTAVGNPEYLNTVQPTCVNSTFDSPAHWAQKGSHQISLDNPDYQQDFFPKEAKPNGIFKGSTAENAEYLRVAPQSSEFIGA

Cytochrome P450 2D6 = Cytochrome P450 2D6 (Homo sapiens, UniProt P10635); assay: Inhibition of human CYP2D6 (unknown origin); assay type: ADME
Sequence of Cytochrome P450 2D6 (P10635 whole entry): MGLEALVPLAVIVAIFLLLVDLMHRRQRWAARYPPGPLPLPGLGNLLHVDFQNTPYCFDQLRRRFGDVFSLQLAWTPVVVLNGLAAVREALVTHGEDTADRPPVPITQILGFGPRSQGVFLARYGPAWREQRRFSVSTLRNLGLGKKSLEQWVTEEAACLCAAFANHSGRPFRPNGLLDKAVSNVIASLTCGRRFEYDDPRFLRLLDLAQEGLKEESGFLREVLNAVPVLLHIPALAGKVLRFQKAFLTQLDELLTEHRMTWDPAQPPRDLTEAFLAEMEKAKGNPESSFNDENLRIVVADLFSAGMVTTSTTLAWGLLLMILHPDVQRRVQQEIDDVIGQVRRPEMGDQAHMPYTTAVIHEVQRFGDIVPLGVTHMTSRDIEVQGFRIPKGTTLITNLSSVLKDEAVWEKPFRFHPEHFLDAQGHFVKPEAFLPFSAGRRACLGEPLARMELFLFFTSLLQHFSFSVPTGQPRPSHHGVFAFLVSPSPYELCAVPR

[5] = Half life in ICR mouse at 1 mg/kg, iv by LC-MS/MS analysis; assay type: ADME, organism-based; details: in vivo
[6] = biological target: T1, Epidermal growth factor receptor; assay: Inhibition of wild type EGFR in EGF-stimulated human A431 cells assessed as reduction in Akt phosphorylation at Ser-473 residue up to 1000 nM by Western blot method
In short: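 A431 cells lysed in Tris-HCl pH 6.8 buffer with DTT, SDS and glycerol; equal protein amounts resolved on 8% SDS-PAGE, transferred to nitrocellulose and probed for p-EGFR (Y1068), total EGFR, p-AKT (Ser473), total AKT and GAPDH.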

[7] = Clearance in ICR mouse at 1 mg/kg, iv by LC-MS/MS analysis; assay type: ADME, organism-based; details: in vivo
Mus musculus [8] = assay: Toxicity in Balb/c mouse xenografted with human A431 cells assessed as mortality at 50 mg/kg/day, po once daily for 14 days measured every 2 to 3 days during compound dosing; assay type: organism-based; details: in vivo
[9] = AUC (0 to t) in ICR mouse at 10 mg/kg, po by LC-MS/MS analysis; assay type: ADME, organism-based; details: in vivo
[10] = Apparent permeability from apical to basolateral side in MDCK2 cells at 2 uM after 2.5 hrs by LC-MS/MS method; assay type: ADME, cell-based, Canis lupus familiaris, MDCK-II; details: dog, MDCK
[11] = Cmax in ICR mouse at 10 mg/kg, po by LC-MS/MS analysis; assay type: ADME, organism-based; design: dose 10 mg/kg, route oral; details: in vivo
A-431 [12] = assay: Growth inhibition of human A431 cells xenografted in Balb/c mouse at 50 mg/kg/day, po for 14 days measured every 2 to 3 days during compound dosing relative to control; assay type: organism-based; details: A-431, po, read-out: GI
In short: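 BALB/c mice, 4–6 weeks old, implanted subcutaneously in the right flank with about 2 × 10^6 H1975 or A431 cells grown in RPMI-1640 with 10% FBS. At 200–400 mm3 tumors, mice were randomized (six/group) and dosed orally once daily with vehicle or inhibitor for 14 days. Caliper volumes, V = L×W²/2, were taken every 2–3 days; means ± SEM, Student's t test vs vehicle.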

Mus musculus [13] = assay: Toxicity in Balb/c mouse xenografted with human NCI-H1975 cells assessed as body weight loss at 50 mg/kg/day, po once daily for 14 days measured every 2 to 3 days during compound dosing; assay type: organism-based; details: in vivo
In short: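 A431 or H1975 cells were grown in RPMI-1640 with 10% FBS, and about 2 × 10^6 cells were implanted subcutaneously in the right flank of 4–6-week-old BALB/c mice. At 200–400 mm³, mice were randomized to vehicle or treated groups (n = 6). Dosing was oral, once daily, for 14 days. Body weights were recorded every 2–3 days.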

[14] = AUC (0 to t) in ICR mouse at 1 mg/kg, iv by LC-MS/MS analysis; assay type: ADME, organism-based; details: in vivo
[15] = Tmax in ICR mouse at 1 mg/kg, iv by LC-MS/MS analysis; assay type: ADME, organism-based; details: in vivo
Cytochrome P450 3A4 = Cytochrome P450 3A4 (Homo sapiens, UniProt P08684); assay: Inhibition of human CYP3A4 (unknown origin); assay type: ADME
Sequence of Cytochrome P450 3A4 (P08684 whole entry): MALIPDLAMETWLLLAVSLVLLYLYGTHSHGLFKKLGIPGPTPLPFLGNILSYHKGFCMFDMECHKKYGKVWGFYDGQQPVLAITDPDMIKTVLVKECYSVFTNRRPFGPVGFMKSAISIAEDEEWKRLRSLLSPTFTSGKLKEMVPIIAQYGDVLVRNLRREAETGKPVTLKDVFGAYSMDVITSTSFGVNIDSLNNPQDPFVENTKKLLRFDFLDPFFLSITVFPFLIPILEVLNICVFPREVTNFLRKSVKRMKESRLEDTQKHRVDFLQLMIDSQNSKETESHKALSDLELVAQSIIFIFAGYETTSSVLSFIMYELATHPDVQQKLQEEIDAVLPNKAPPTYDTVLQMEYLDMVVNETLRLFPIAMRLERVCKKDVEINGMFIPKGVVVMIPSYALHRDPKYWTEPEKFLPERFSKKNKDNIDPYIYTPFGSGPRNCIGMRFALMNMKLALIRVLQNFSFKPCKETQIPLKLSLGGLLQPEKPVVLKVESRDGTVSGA

Cytochrome P450 1A2 = biological target: T2, Cytochrome P450 1A2 (Homo sapiens, UniProt P05177); assay: Inhibition of human CYP1A2 (unknown origin); assay type: ADME
T2 sequence (P05177 whole entry): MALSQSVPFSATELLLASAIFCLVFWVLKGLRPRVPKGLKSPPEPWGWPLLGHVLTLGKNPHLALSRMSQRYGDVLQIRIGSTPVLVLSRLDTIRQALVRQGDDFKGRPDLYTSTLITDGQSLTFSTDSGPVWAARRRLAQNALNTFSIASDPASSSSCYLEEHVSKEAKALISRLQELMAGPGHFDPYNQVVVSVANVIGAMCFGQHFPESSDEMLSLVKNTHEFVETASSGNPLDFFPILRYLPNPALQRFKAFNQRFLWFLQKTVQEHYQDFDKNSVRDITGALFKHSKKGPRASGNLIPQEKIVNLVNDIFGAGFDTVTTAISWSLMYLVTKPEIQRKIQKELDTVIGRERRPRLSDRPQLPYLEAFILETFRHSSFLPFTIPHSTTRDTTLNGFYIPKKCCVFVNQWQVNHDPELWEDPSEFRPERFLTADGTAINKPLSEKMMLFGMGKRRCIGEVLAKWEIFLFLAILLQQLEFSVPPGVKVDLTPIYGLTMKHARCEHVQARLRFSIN

Homo sapiens = species on record: Homo sapiens; assay: Selectivity ratio of IC50 for recombinant human GST-tagged EGFR (668 to 1210 residues) expressed in baculovirus expression system to IC50 for recombinant human GST-tagged EGFR L858R/T790M double mutant expressed in baculovirus expression system
In short: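 ELISA-based EGFR tyrosine kinase assay run on wild-type and L858R/T790M enzymes. IC50 values come from at least three independent determinations, reported as means ± SD. Selectivity is the wild-type IC50 divided by the L858R/T790M IC50.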

A-431 [16] = assay: Cytotoxicity against human A431 cells harboring wild type EGFR assessed as reduction in cell viability after 72 hrs by SRB assay; assay type: cell-based; details: A-431, 72 h
In short: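 Cell growth inhibition measured by sulforhodamine B colorimetric assay in H1975 (EGFR L858R/T790M) and A431 (overexpressed wild-type EGFR) cells; IC50 values are means ± SD of at least three independent determinations. Selectivity is taken as the A431:H1975 IC50 ratio.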

[17] = Efflux ratio of apparent permeability from apical to basolateral side in MDCK2 cells at 2 uM after 2.5 hrs by LC-MS/MS method; assay type: ADME, cell-based, Canis lupus familiaris, MDCK-II; details: dog, MDCK
[18] = Half life in human liver microsomes at 0.1 uM after 60 mins in presence of NADPH by LC-MS/MS analysis; assay type: ADME, microsome; in short: as §1
[19] = biological target: Epidermal growth factor receptor (Homo sapiens, UniProt P00533, L858R/T790M); assay: Inhibition of recombinant human GST-tagged EGFR L858R/T790M double mutant expressed in baculovirus expression system using Poly(Glu,Tyr)4:1 as substrate after 1 hr by ELISA
Sequence of Epidermal growth factor receptor (Homo sapiens, UniProt P00533, L858R/T790M) (P00533 25-1210 T790M/L858R limits assumed): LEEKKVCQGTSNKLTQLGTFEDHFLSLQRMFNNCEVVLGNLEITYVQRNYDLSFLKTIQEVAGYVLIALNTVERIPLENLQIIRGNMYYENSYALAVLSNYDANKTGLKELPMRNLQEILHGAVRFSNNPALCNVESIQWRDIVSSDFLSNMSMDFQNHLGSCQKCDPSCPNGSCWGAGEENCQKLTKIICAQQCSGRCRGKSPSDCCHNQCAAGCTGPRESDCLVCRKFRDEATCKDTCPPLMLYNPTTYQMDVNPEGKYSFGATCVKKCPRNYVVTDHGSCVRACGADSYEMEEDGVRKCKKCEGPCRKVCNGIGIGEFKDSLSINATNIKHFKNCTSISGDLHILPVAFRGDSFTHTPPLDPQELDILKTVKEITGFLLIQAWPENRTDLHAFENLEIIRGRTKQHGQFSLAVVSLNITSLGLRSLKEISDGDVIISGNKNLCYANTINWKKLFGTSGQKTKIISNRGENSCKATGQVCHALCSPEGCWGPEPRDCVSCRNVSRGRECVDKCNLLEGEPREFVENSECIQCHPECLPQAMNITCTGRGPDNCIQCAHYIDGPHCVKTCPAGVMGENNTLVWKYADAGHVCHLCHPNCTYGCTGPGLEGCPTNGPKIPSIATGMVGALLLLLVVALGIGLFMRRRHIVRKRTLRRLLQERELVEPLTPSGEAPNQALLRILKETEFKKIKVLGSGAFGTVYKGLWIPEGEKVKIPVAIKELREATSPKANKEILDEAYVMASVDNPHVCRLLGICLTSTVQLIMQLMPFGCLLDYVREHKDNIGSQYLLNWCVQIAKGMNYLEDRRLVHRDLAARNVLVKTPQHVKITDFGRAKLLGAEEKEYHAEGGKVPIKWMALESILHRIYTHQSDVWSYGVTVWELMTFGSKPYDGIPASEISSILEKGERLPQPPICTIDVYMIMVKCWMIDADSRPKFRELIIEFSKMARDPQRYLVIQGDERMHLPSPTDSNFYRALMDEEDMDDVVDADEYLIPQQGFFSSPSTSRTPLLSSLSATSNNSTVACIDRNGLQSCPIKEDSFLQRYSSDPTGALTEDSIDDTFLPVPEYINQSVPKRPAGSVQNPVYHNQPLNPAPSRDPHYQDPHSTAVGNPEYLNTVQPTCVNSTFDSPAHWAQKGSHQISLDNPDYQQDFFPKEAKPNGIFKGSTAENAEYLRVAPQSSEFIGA

C=CC(=O)Nc1cccc(-n2c(=O)n(C(C)C)c(=O)c3cnc(Nc4ccc(N5CCN(C)CC5)cc4OC)nc32)c1
half-life at 0.1 µM [1]: 46.1 min | Activity (Mus musculus [2]): Non-Toxic | AUC(0-inf) [3]: 186 ng·h/mL | IC50 [4]: 79 nM | IC50 (Cytochrome P450 2D6): > 50 µM | half-life [5]: 54 min | inhibition (INH) [6]: Not Active | clearance [7]: 89.5 mL/min/kg | Activity (Mus musculus [8]): Non-Toxic | AUC(0-t) [9]: 650 ng·h/mL | Papp A→B at 2.5 h, 2 µM [10]: 1.5 ×10⁻⁶ cm/s | Cmax [11]: 271 ng/mL | inhibition at 50 mg/kg (A-431 [12]): 37% | Activity (Mus musculus [13]): Non-Toxic | AUC(0-t) [14]: 181 ng·h/mL | Tmax [15]: 6 min | IC50 (Cytochrome P450 3A4): 23.9 µM | IC50 (Cytochrome P450 1A2): > 50 µM | Ratio IC50 (Homo sapiens): 263 | IC50 (A-431 [16]): 1560 nM | efflux ratio at 2.5 h, 2 µM [17]: 9.1 | half-life at 0.1 µM [18]: 85.4 min | IC50 [19]: 0.3 nM
